Published values pooled from the literature.
pIC50: −log10 of the molar value.
Cell line: HL-60
Read-out: cell growth or viability

Nc1ncc(-c2cnn(C3CCNCC3)c2)cc1-c1nnc(CC2CC2)o1  pIC50 (trypan blue; 72 h): 6.17
CCn1c(-c2nnc(NC(=O)c3cc4c([nH]c5ccccc54)c(-c4ccc(OC)cc4)n3)s2)cc2ccccc21  pIC50 (MTT; 72 h): 4.34
COc1cc([C@@H]2c3cc4c(cc3[C@@H](O[C@@H]3O[C@@H]5CO[C@@H](C)O[C@H]5[C@H](O)[C@H]3O)[C@H]3COC(=O)[C@H]23)OCO4)cc(OC)c1O  pIC50 (MTT; 48 h): 6.51
CN1c2ccccc2C(=O)N2[C@H](C(=O)Nc3ccc(C(=O)Nc4ccccc4N)cc3)Cc3c([nH]c4ccccc34)[C@@H]12  pIC50: 6.25
CC(C)C[C@H](NC(=O)[C@H](Cc1ccccc1)NC(=O)c1cnccn1)B(O)O  pIC50 (ATP luminescence): 8.39
COc1cc(-c2nc(C(=O)Nc3nnc(-c4cc5ccccc5n4C)s3)cc3c2[nH]c2ccccc23)cc(OC)c1OC  pIC50 (MTT; 72 h): 5.00
CC(C)[C@H](N)C(=O)N1CCC[C@H]1B(O)O  pIC50 (ATP luminescence; 48 h): 6.94
O=C(Nc1nnc(-c2cc3ccccc3[nH]2)s1)c1cc2c([nH]c3ccccc32)c(-c2ccccc2)n1  pIC50 (MTT; 72 h): 5.08
CCCON(Cc1ccc(C(=O)NO)cc1)C(=O)Nc1ccccc1  pIC50 (ATP luminescence; 72 h): 5.77
Cn1c(-c2nnc(NC(=O)c3cc4c([nH]c5ccccc54)c(-c4ccc(F)cc4)n3)s2)cc2ccccc21  pIC50 (MTT; 72 h): 4.43
COc1cc(O)c(C(=O)c2ccccc2)cc1S(=O)(=O)O  pIC50 (resazurin; 72 h; dark): < 4.00
CCCCN(Cc1ccc(C(=O)NO)cc1)C(=O)Nc1ccccc1  pIC50 (ATP luminescence; 72 h): 6.05
